Experimental data: ChEMBL document CHEMBL1135717, “Minor groove DNA binders as antimicrobial agents. 1. Pyrrole tetraamides are potent antibacterials against vancomycin resistant Enterococci [corrected] and methicillin resistant Staphylococcus aureus” (J Med Chem, 2002)
Converted amounts (≈) assume the structure as drawn.

What was measured:
[1] = Toxicity assessed in human T-cells using a colorimetric cell proliferation assay.; type: cell-based
In short: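 CCRF-CEM human leukemia T-cells in RPMI-1640 with 10% FBS and gentamicin 0.1 mg/mL, seeded at 4 × 10^4 cells/well. Compound added at start at 50, 25, 12.5 and 6.3 μM. WST-1 cleavage read by absorbance at 440 nm at 24, 48 and 72 h. Value reported as lowest % of no-compound control, typically 72 h at 50 μM. At least triplicate.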

Nucleic Acid [2] = experiment: DNA binding measured as Changes in the DNA melting temperature of an AT-rich dodecamer (CGATTATTAAGC) (GCTTAATAATCG) upon binding of an equimolar amount of compound; type: nucleic-acid assay
In short: (§1)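 Melting monitored by UV absorbance at 260 nm in 10 mM HEPES pH 7.2, 0.1 mM EDTA, 50 mM NaCl. 12-bp AT-rich oligo at 5 μM mixed with compound at equimolar ratio. Temperature ramped 15 to 95 °C at 0.2 °C/min. Tm by derivative method, checked by hyperchromicity. ΔTm is Tm with compound minus Tm without. At least duplicate.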

Staphylococcus aureus = experiment: In vitro antimicrobial activity against Methicillin resistant Staphylococcus aureus; type: functional
In short: (§2)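 Broth microdilution MIC per NCCLS M7-A4. Compounds dissolved fresh in DMSO as 10 mM stock, then diluted in BHI medium for VRE (BM4147, UCD3) or Mueller-Hinton medium for MRSA. Seven 1:2 serial dilutions gave test concentrations of 45.5 to 0.7 μM. MIC read by visual inspection of wells after 2 days.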

Enterococcus [3] = experiment: In vitro antimicrobial activity against Vancomycin resistant enterococcus strain BM4147; type: functional; in short: as §2
Enterococcus [4] = experiment: In vitro antimicrobial activity against Vancomycin resistant enterococcus strain UCD-3; type: functional; in short: as §2
Nucleic Acid [5] = experiment: Changes in the DNA melting temperature of an AT-rich dodecamer (CGATTATTAAGC) (GCTTAATAATCG) upon binding of an equimolar amount of compound; type: nucleic-acid assay; in short: as §1

SMILES | NCC [1] [%] | ΔTm (Nucleic Acid [2]) [°C] | MIC (Staphylococcus aureus) [µM] | MIC (Enterococcus [3]) [µM] | MIC (Enterococcus [4]) [µM] | ΔTm (Nucleic Acid [5])
CC(C)CCn1cc(NC(=O)C2CCC(C(=O)Nc3cc(C(=O)NCCC(=N)N)n(CCC(C)C)c3)CC2)cc1C(=O)NCCC(=N)N (stereo unspecified) | 88 | 11 | 11.4 (≈ 7.6 µg/mL) | > 45.5 | > 45.5 | –
CC(C)CCn1cc(NC(=O)C2=CC=C(C(=O)Nc3cc(C(=O)NCCC(=N)N)n(CCC(C)C)c3)CC2)cc1C(=O)NCCC(=N)N | 23 | 26 | 0.7 (≈ 0.464 µg/mL) | 1.4 (≈ 0.928 µg/mL) | 1.4 (≈ 0.928 µg/mL) | –
C/N=C(/CCNC(=O)c1cc(NC(=O)c2ccc(C(=O)Nc3cc(C(=O)NCC/C(=N/C)NC)n(CCC(C)C)c3)cc2)cn1CCC(C)C)NC | – | 26 | 1.4 (≈ 1 µg/mL) | 1.4 (≈ 1 µg/mL) | 1.4 (≈ 1 µg/mL) | –
CC(C)CCn1cc(NC(=O)c2ccc(C(=O)Nc3cc(C(=O)NCCC(=N)N)n(CCC(C)C)c3)c([N+](=O)[O-])c2)cc1C(=O)NCCC(=N)N | 42 | 25 | 1.4 (≈ 0.988 µg/mL) | 1.4 (≈ 0.988 µg/mL) | 1.4 (≈ 0.988 µg/mL) | –
N=C(N)CCNC(=O)c1cc(NC(=O)c2cnc(C(=O)Nc3cc(C(=O)NCCC(=N)N)n(CC4CC4)c3)cn2)cn1CC1CC1 | 90 | 23 | 2.8 (≈ 1.77 µg/mL) | 2.8 (≈ 1.77 µg/mL) | 5.7 (≈ 3.6 µg/mL) | –
CC(C)CCn1cc(NC(=O)c2ccc(C(=O)Nc3cc(C(=O)NCCC4=NCCCN4)n(CCC(C)C)c3)cc2)cc1C(=O)NCCC1=NCCCN1 | 51 | 28 | 0.7 (≈ 0.519 µg/mL) | 0.7 (≈ 0.519 µg/mL) | 0.7 (≈ 0.519 µg/mL) | –
CC(C)CCn1cc(NC(=O)c2ccc(C(=O)Nc3cc(C(=O)NCCN=C(N)N)n(CCC(C)C)c3)cc2)cc1C(=O)NCCN=C(N)N | 5 | 25 | 0.7 (≈ 0.484 µg/mL) | 1.4 (≈ 0.967 µg/mL) | 1.4 (≈ 0.967 µg/mL) | –
Cn1cc(NC(=O)c2cc(NC(=O)c3cc(NC=O)cn3C)cn2C)cc1C(=O)NCCC(=N)N [STALLIMYCIN] | 79 | – | > 45.5 | > 45.5 | > 45.5 | 26
N=C(N)CCNC(=O)c1cc(NC(=O)c2cc(C(=O)Nc3cc(C(=O)NCCC(=N)N)n(CC4CC4)c3)[nH]n2)cn1CC1CC1 | 88 | 26 | 2.8 (≈ 1.73 µg/mL) | 5.7 (≈ 3.53 µg/mL) | 5.7 (≈ 3.53 µg/mL) | –
N=C(N)CCNC(=O)c1cc(NC(=O)c2ccc(C(=O)Nc3cc(C(=O)NCCC(=N)N)n(CC4CC4)c3)s2)cn1CC1CC1 | 65 | 27 | 1.4 (≈ 0.889 µg/mL) | 1.4 (≈ 0.889 µg/mL) | 2.8 (≈ 1.78 µg/mL) | –
CC(C)CCn1cc(NC(=O)c2ccc(C(=O)Nc3cc(C(=O)NCCC(=N)N)n(CCC(C)C)c3)cc2)cc1C(=O)NCCC(=N)N | 4 | – | 1.4 (≈ 0.925 µg/mL) | 0.7 (≈ 0.463 µg/mL) | 0.7 (≈ 0.463 µg/mL) | 28
CC(C)CCn1cc(NC(=O)c2ccc(C(=O)Nc3cc(C(=O)NCCN)n(CCC(C)C)c3)cc2)cc1C(=O)NCCN | 24 | 20 | 2.8 (≈ 1.7 µg/mL) | 11.4 (≈ 6.92 µg/mL) | 11.4 (≈ 6.92 µg/mL) | –
CCC/N=C(\N)CCNC(=O)c1cc(NC(=O)c2ccc(C(=O)Nc3cc(C(=O)NCC/C(N)=N/CCC)n(CCC(C)C)c3)cc2)cn1CCC(C)C | 15 | 26 | 1.4 (≈ 1.04 µg/mL) | 1.4 (≈ 1.04 µg/mL) | 1.4 (≈ 1.04 µg/mL) | –
CNC(=N)CCNC(=O)c1cc(NC(=O)c2ccc(C(=O)Nc3cc(C(=O)NCCC(=N)NC)n(CCC(C)C)c3)cc2)cn1CCC(C)C | 78 | – | – | – | – | –
CC(C)CCn1cc(NC(=O)c2ccc(C(=O)Nc3cc(C(=O)NCCC(=N)N)n(CCC(C)C)c3)c3ccccc23)cc1C(=O)NCCC(=N)N | 15 | 20 | 2.8 (≈ 1.99 µg/mL) | 2.8 (≈ 1.99 µg/mL) | 5.7 (≈ 4.05 µg/mL) | –
CN=C(CCNC(=O)c1cc(NC(=O)c2ccc(C(=O)Nc3cc(C(=O)NCCC(=NC)NC)n(CCC(C)C)c3)cc2)cn1CCC(C)C)NC | 50 | – | – | – | – | –
